ChEMBL document CHEMBL1123352, “Anticonvulsant activity of 2- and 3-aminobenzanilides” (J Med Chem, 1986)
Activity calls are given as the source filed them. The calls are words filed in the database; no cut-off is given here.

Key:
Mus musculus [1] = experiment: Compound for anticonvulsant activity against maximal electroshock (MES)-induced seizures in mice after administration; assay type: functional
Outline: (§1)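 Male Carworth Farms No. 1 mice were dosed ip with compound in 30% polyethylene glycol 400, at 30, 100 and 300 mg/kg and sometimes 600 mg/kg, and tested 30 min and 4 h later. A drop of 0.9% saline went in the eye, then 60-cycle AC at 50 mA was given for 0.2 s via corneal electrodes. Protection meant abolition of hind limb tonic extension.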

Mus musculus [2] = experiment: Compound for anticonvulsant activity against subcutaneous pentylenetetrazole-induced convulsions in mice after administration; assay type: functional; details: sc
Outline: (§2)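 Male Carworth Farms No. 1 mice were dosed ip with compound in 30% PEG 400, at 30–600 mg/kg, and read at 30 min and 4 h. Pentylenetetrazole was given at 85 mg/kg as a 0.5% solution sc in the posterior midline. Protection meant no single episode of clonic spasms lasting at least 5 s over a 30-min observation.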

Mus musculus [3] = experiment: Compound was tested for toxicity by rotarod assay method in mice after intraperitoneal administration after 4 hours; A=Active; assay type: organism-based; details: in vivo, ip
Mus musculus [4] = experiment: Anticonvulsant activity against maximal electroshock (MES) induced seizures in mice 30 minutes after ip administration of 300 mg/kg; A=Active; assay type: functional, organism-based; parameters: dose 300 mg/kg; outline: as §1
Mus musculus [5] = experiment: Anticonvulsant activity against maximal electroshock (MES) induced seizures in mice 4 hours after ip administration of 600 mg/kg; A=Active; assay type: functional, organism-based; parameters: dose 600 mg/kg; outline: as §1
Mus musculus [6] = experiment: Compound was tested for toxicity by rotarod assay method in mice 30 min after ip administration of 300 mg/kg; A=Active; assay type: organism-based; parameters: dose 300 mg/kg, route intraperitoneal; details: in vivo, 0.5 h
Mus musculus [7] = experiment: Anticonvulsant activity against subcutaneous pentylenetetrazole induced convulsions in mice 4 hr after ip administration of 600 mg/kg.; assay type: functional, organism-based; parameters: dose 600 mg/kg; outline: as §2
Mus musculus [8] = experiment: Anticonvulsant activity against subcutaneous pentylenetetrazole induced convulsions in mice 30 min after ip administration of 600 mg/kg.; assay type: functional, organism-based; parameters: dose 600 mg/kg; outline: as §2
Mus musculus [9] = experiment: Anticonvulsant activity against sc pentylenetetrazole induced convulsions in mice 30 minutes after ip administration of 600 mg/kg; A=Active; assay type: functional, organism-based; parameters: dose 600 mg/kg; outline: as §2
Mus musculus [10] = experiment: Anticonvulsant activity against maximal electroshock (MES) induced seizures in mice 4 hours after ip administration of 600 mg/kg.; assay type: functional, organism-based; parameters: dose 600 mg/kg; outline: as §1
Mus musculus [11] = experiment: Compound was tested for toxicity by rotarod assay method in mice 30 min after ip administration of 600 mg/kg; No activity; assay type: organism-based; parameters: dose 600 mg/kg, route intraperitoneal; details: in vivo, 0.5 h
Mus musculus [12] = experiment: Anticonvulsant activity against maximal electroshock (MES) induced seizures in mice 30 minutes after ip administration of 600 mg/kg; A=Active; assay type: functional, organism-based; parameters: dose 600 mg/kg; outline: as §1
Mus musculus [13] = experiment: Compound was tested for toxicity by rotarod assay method in mice 4 hours after ip administration of 600 mg/kg; NA=No activity; assay type: organism-based; parameters: dose 600 mg/kg, route intraperitoneal; details: in vivo

Compound	ED50 (Mus musculus [1]) [mg/kg]	ED50 (Mus musculus [2]) [mg/kg]	Toxicity (Mus musculus [3])	Anticonvulsant activity (Mus musculus [4])	Anticonvulsant activity (Mus musculus [5])	Toxicity (Mus musculus [6])	Anticonvulsant activity (Mus musculus [7])	Anticonvulsant activity (Mus musculus [8])	Anticonvulsant activity (Mus musculus [9])	Anticonvulsant activity (Mus musculus [10])	Toxicity (Mus musculus [11])	Anticonvulsant activity (Mus musculus [12])	Toxicity (Mus musculus [13])
CCCC(CCC)C(=O)O [VALPROIC ACID]	272	149	–	–	–	–	–	–	–	–	–	–	–
CC(C)c1ccccc1NC(=O)c1cccc(N)c1	–	–	Active	Active	Active	Active	inactive	inactive	–	–	–	–	–
Cc1ccc(NC(=O)c2cccc(N)c2)cc1C	–	–	–	–	–	–	inactive	–	Active	inactive	Not Active	Active	Not Active
